Here are results for one compound from ChEMBL document CHEMBL1153564 (Antimicrob Agents Chemother, 2008).

The test system of series [1] is Nakaseomyces glabratus. In words: Antifungal activity against Candida glabrata 5592 infected in neutropenic ICR/Swiss mouse candidiasis model assessed as dose required to maintain […] of 1.83 +/- 0.54 log10CFU per kidney administered intraperitoneally every 24 hrs up to 4 days measured per 24 hrs. The format is functional.
Series [2] has as its system Nakaseomyces glabratus. Nature of the series: Antifungal activity against Candida glabrata 5376 infected in neutropenic ICR/Swiss mouse candidiasis model assessed as reduction of […] in kidney at 20 mg/kg, ip administered 2 hrs postinfection as single dose measured within 1 to 4 hrs post dosing by time-kill assay. Format: functional, organism-based. More on the design: dose 20 mg/kg. The essentials: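 Neutropenic mice were infected i.v. and 2 h later given a single i.p. dose (1.25, 5 or 20 mg/kg). Groups of three treated and three control mice were killed at intervals over 96 h, and kidney CFU were counted on SDA (limit 100 CFU/ml). The post-antifungal effect is t − c: the time for a 1 log10 CFU/kidney increase once serum levels fall below the MIC in treated mice, minus the same time in controls.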

Series [3] has as its system Nakaseomyces glabratus. In words: Antifungal activity against Candida glabrata 5376 infected in neutropenic ICR/Swiss mouse candidiasis model assessed as prolongation of fungal growth suppression at 1.25 mg/kg, ip administered 2 hrs postinfection as single dose by time-kill assay. The format is functional. The settings on record: route intraperitoneal. The essentials: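 Single ip dose of 1.25, 5 or 20 mg/kg given 2 h after iv infection of neutropenic mice. Groups of 3 treated and 3 control mice sampled at 1–24 h intervals over 96 h. Kidney homogenates plated on SDA, 24 h at 35°C. PAFE = time for treated burden to rise 1 log10 CFU/kidney after serum level fell below MIC, minus the same time in controls.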

Series [4] concerns Nakaseomyces glabratus. Nature of the series: Antifungal activity against Candida glabrata 34341 assessed as complete growth inhibition after 24 hrs by CLSI end point method. The format is functional. The settings on record: Nakaseomyces glabratus, 34341, 24 h. The essentials: (§1)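 Two end points were read against the drug-free control well: partial growth inhibition (the CLSI end point) and complete inhibition. Run in duplicate on four separate occasions; the value is the mean. Drug stock was made in DMSO and diluted in 0.9% NaCl.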

The test system of series [5] is Serum. In words: Fraction unbound in Candida glabrata 5376-infected neutropenic ICR/Swiss mouse serum at 1.25 mg/kg, ip administered 2 hrs postinfection as single dose. The format is ADME, organism-based. More on the design: dose 1.25 mg/kg, route intraperitoneal. The settings on record: in vivo.
The test system of series [6] is Candida albicans. Nature of the series: Antifungal activity against Candida albicans K-1 infected in neutropenic ICR/Swiss mouse candidiasis model assessed as suppression of fungal regrowth at 5 mg/kg, ip administered 2 hrs postinfection as single dose by time-kill assay. Format: functional, organism-based. Details: dose 5 mg/kg. Summed up: (§2)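 Single ip dose (20, 5 or 1.25 mg/kg) given 2 h after iv infection of neutropenic mice with K-1. Three treated and three control mice were sampled at intervals over 96 h for kidney CFU. PAFE is the time for treated burden to rise 1 log10 after serum levels fall below MIC, minus the same time in controls. Free drug was taken as 1%.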

Series [7] relates to Candida albicans. In words: Antifungal activity against Candida albicans K-1 infected in neutropenic ICR/Swiss mouse candidiasis model assessed as dose required to maintain […] of 3.90 +/- 0.15 log10CFU per kidney administered intraperitoneally every 16 hrs up to 4 days measured per 96 hrs. Format: functional. Summed up:
(§3)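 Neutropenic mice were infected iv with C. albicans K-1 2 h before therapy. Total doses of 1.25, 5, 20, 80 and 320 mg/kg/96 h were split into 1, 2, 4 or 6 ip doses (q96h, q48h, q24h, q16h), three mice per regimen. Effect is the log10 CFU/kidney relative to untreated controls at 96 h. Static and 1-log doses were taken from a Hill model fit.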

In series [8] the test system is Nakaseomyces glabratus. In words: Antifungal activity against Candida glabrata 5376 infected in neutropenic ICR/Swiss mouse candidiasis model assessed as reduction of […] in kidney at 1.25 mg/kg, ip administered 2 hrs postinfection as single dose measured after 96 hrs post dosing by time-kill assay. Format: functional, organism-based. Details: dose 1.25 mg/kg. Summed up:
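Neutropenic mice given a single ip dose (1.25, 5 or 20 mg/kg) 2 h after tail-vein infection. Kidneys from 3 mice per time point collected nine times over 96 h. Homogenates serially diluted 1:10 and plated on SDA, 24 h at 35°C. Detection limit 100 CFU/ml.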

The test system of series [9] is Nakaseomyces glabratus. In words: Antifungal activity against Candida glabrata 37661 assessed as complete growth inhibition after 24 hrs by CLSI end point method. Format: functional. Conditions: Nakaseomyces glabratus, 37661, 24 h. Summed up:
as §1

Series [10] deals with Nakaseomyces glabratus. Nature of the series: Antifungal activity against Candida glabrata 5376 infected in neutropenic ICR/Swiss mouse candidiasis model assessed as […] burden per kidney administered intraperitoneally every 16 hrs up to 4 days measured per 96 hrs. The settings on record: Nakaseomyces glabratus, 5376, Kidney, ip. Format: functional. The essentials: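 Neutropenic ICR/Swiss mice infected i.v. with the strain; therapy began 2 h later. Total doses of 1.25–320 mg/kg/96 h were given i.p. as 1, 2, 4 or 6 doses (q96h, q48h, q24h, q16h), three mice per regimen. Kidney CFU were counted after 4 days. Effect is the change from untreated controls at the end of therapy.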

The nature of series [11]: AUC (0 to infinity) in serum of neutropenic ICR/Swiss mouse candidiasis model at 5 mg/kg, ip by reverse-phase high-pressure liquid chromatography. The format is ADME, organism-based. Details: time infinity, dose 5 mg/kg, route intraperitoneal. Summed up: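 Single ip dose in 0.2 ml to infected neutropenic mice. Serum from groups of three isoflurane-anaesthetised mice at 1, 4, 8, 12, 24 and 48 h, stored −80°C. Drug measured by reverse-phase HPLC with fluorescence detection against loratadine internal standard (calibration 10–50,000 ng/ml). Noncompartmental analysis; AUC by trapezoidal rule.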

Series [12] has as its system Candida albicans. In words: Antifungal activity against Candida albicans K-1 infected in neutropenic ICR/Swiss mouse candidiasis model assessed as suppression of fungal regrowth at 20 mg/kg, ip administered 2 hrs postinfection as single dose by time-kill assay. The format is functional, organism-based. Details: dose 20 mg/kg. Summed up:
as §2

The test system of series [13] is Serum. Nature of the series: Fraction unbound in Candida glabrata 5376-infected neutropenic ICR/Swiss mouse serum at 5 mg/kg, ip administered 2 hrs postinfection as single dose. The settings on record: in vivo. The format is ADME, organism-based. More on the design: dose 5 mg/kg, route intraperitoneal.
Series [14] has as its system Nakaseomyces glabratus. Nature of the series: Antifungal activity against Candida glabrata 570 infected in neutropenic ICR/Swiss mouse candidiasis model assessed as dose required to maintain […] of 1.83 +/- 0.54 log10CFU per kidney administered intraperitoneally every 24 hrs up to 4 days measured per 24 hrs. Format: functional.
In series [15] the test system is Candida albicans. Nature of the series: Antifungal activity against Candida albicans K-1 infected in neutropenic ICR/Swiss mouse candidiasis model assessed as reduction of […] in kidney at 20 mg/kg, ip administered 2 hrs postinfection as single dose measured within 1 to 4 hrs post dosing by time-kill assay. More on the design: dose 20 mg/kg. The format is functional, organism-based. The essentials:
as §2

For series [16], the system named is Candida albicans. Nature of the series: Antifungal activity against Candida albicans K-1 infected in neutropenic ICR/Swiss mouse candidiasis model assessed as dose required for 1-log10 reduction in […] per kidney administered intraperitoneally every 48 hrs up to 4 days measured per 96 hrs. Format: functional. The essentials:
as §3

In series [17] the test system is Nakaseomyces glabratus. In words: Antifungal activity against Candida glabrata 5376 infected in neutropenic ICR/Swiss mouse candidiasis model assessed as dose required to maintain […] of 3.71 +/- 0.21 log10CFU per kidney administered intraperitoneally every 48 hrs up to 4 days measured per 96 hrs.
A short description of series [18]: Protein binding in Candida albicans K-1 infected neutropenic ICR/Swiss mouse serum after 30 mins by arithmetic dilution method. Conditions: read-out: PB (converted). Format: ADME, organism-based.

In brackets after ≈: the same amount, converted by molar mass. Activity calls are given as the source filed them. No cut-off for these calls is given here. Starred links: 1 amine or outer side, 2 acyl side, 3 side chain; linkers in the order of their positions; H or OH if unused. Positions of bridges follow the written chain, without caps; N, C: chain ends. Non-standard residues stand in square brackets, D forms with d. Residues, ends and D or L forms follow the SMILES beside them. *: point of attachment. pTerphenylCO(4''-OnC5H11) = CCCCCOc1ccc(-c2ccc(-c3ccc(C(=O)*)cc3)cc2)cc1; Orn(4R-OH,5R-OH) = O=C([C@H](C[C@@H](O)[C@@H](O)N[*:3])N[*:1])[*:2]; hTyr(3S-OH,4S-OH) = N[C@H](C(=O)O)[C@H](O)[C@@H](O)c1ccc(O)cc1; Pro(3S-OH,4S-Me) = C[C@H]1CN[C@H](C(=O)O)[C@H]1O; Hyp = O=C(O)[C@@H]1C[C@@H](O)CN1

For orientation: MIC means the lowest concentration found to suppress growth. One may read the ED50 as the midpoint of the dose-response relation. As a reminder, the AUC(0-inf) is total exposure, with the tail of the curve extrapolated. Low values mean less exposure, high ones more exposure. Regarding `CCCCCOc1ccc(-c2ccc(-c3ccc(C(=O)N[C@H]4C[C@@H](O)[C@@H](O)NC(=O)[C@@H]5[C@@H](O)[C@@H](C)CN5C(=O)[C@H]([C@@H](C)O)NC(=O)[C@H]([C@H](O)[C@@H](O)c5ccc(O)cc5)NC(=O)[C@@H]5C[C@@H](O)CN5C(=O)[C@H]([C@@H](C)O)NC4=O)cc3)cc2)cc1` [ANIDULAFUNGIN] ({pTerphenylCO(4''-OnC5H11)}-[Orn(4R-OH,5R-OH)]T[Hyp][hTyr(3S-OH,4S-OH)]T[Pro(3S-OH,4S-Me)]; lactam 1-C), the Activity worked out at 3.57 mg/kg in the series with Nakaseomyces glabratus [1]; 19 h with Nakaseomyces glabratus [3]; 16.5 mg/kg with Candida albicans [7]; 1.97 mg/kg with Nakaseomyces glabratus [14]; 9.19 mg/kg in the series on Candida albicans [16]; 15.3 mg/kg in the series on Nakaseomyces glabratus [17]. The outcome in the series with Nakaseomyces glabratus [2], in the series on Candida albicans [6], with Nakaseomyces glabratus [8], with Candida albicans [12] and in the series on Candida albicans [15] was Active. The figures for the MIC in the series on Nakaseomyces glabratus [4] and in the series on Nakaseomyces glabratus [9] were 1 µg/mL (≈ 0.877 µM) and 2 µg/mL (≈ 1.75 µM), respectively. In addition, the Fu in the series with Serum [5] and in the series with Serum [13] was 1% each time. Also, the ED50 in the series on Nakaseomyces glabratus [10] was 26.3 mg/kg. Further, the AUC(0-inf) in [11] stood at 96000 ng·h/mL. Besides, the fraction unbound at 0.5 h in series [18] was 0.2.
